Experiment [1] can be described thus: RPL19A-GFP modulators, yeast TOR pathway, confirmation, cell-based, S. cerevisiae, flow cytometry, cherry picks, mother/daughter gates (AID 2270;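 active = GFP response below 50% of the DMSO control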). The conditions noted are these: S. cerevisiae RPL19A-GFP strain, 3 h, at 10 µM, stronger effect = lower value, 100 = same GFP as DMSO wells. In general terms: Flow cytometry measures light scatter and fluorescence of single cells or particles in a stream.

Experiment [2] is described as follows: LAP4-GFP expression modulators in yeast, confirmation, cell-based, cherry picks, flow cytometry, mother/daughter gates (AID 2271;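 active = GFP response above 150% of the DMSO control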;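 note: ratio of sample to DMSO plate mean so 100% equals DMSO level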). Conditions: S. cerevisiae LAP4-GFP strain, 3 h, at 10 µM, stronger effect = higher value, 100 means same as DMSO control. An outline of the steps: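 Material: Alexa Fluor 633-labelled Saccharomyces cerevisiae GFP-fusion strain, single-plex | Amount: Yeast cells seeded at OD600 of 0.2 | Buffer or medium: SC growth medium | Schedule: 3 h exposure, 30 °C | Measured by: HT flow cytometry, GFP fluorescence channel | Evaluation: % GFP response vs DMSO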

A short description of experiment [3]: modulators of MEP2-GFP levels in yeast, confirmation, S. cerevisiae, flow cytometry GFP, cherry picks (AID 2272;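 active = GFP response above 150% of the DMSO control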;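 note: ratio of well signal to plate DMSO mean so 100% equals DMSO level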). Conditions: S. cerevisiae MEP2-GFP strain, 3 h, at 10 µM, stronger effect = higher value.
The nature of experiment [4]: AGP1-GFP expression modulators, hit retest, confirmation, cell-based, flow cytometry, S. cerevisiae, cherry picks (AID 2273).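 Note: median GFP channel fluorescence over the whole cell population gate.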 Conditions: S. cerevisiae AGP1-GFP strain, 3 h, at 10 µM.
Experiment [5] in a line: modulators of CIT2-GFP expression in yeast, confirmation, S. cerevisiae, GFP fusion, cherry picks, mother/daughter gates (AID 2274). Conditions: S. cerevisiae CIT2-GFP strain, flow cytometry, 3 h, at 10 µM, stronger effect = higher value.
[6] abbreviates: measured here: daughter cell gate.
[7] abbreviates: measured here: mother cell gate.
Where [8] appears, read: measured here: daughter cell gate response.
The mark [9] stands for this setting: measured here: mother cell gate response.

Active and inactive are the calls of the source.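 Rule for the calls, unless noted: active = GFP response above 150% of the DMSO level; inconclusive = fewer than 70 events counted for a yeast strain; inactive = the rest.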

As to `CC1CN(c2nnnn2-c2ccccc2)CC(C)O1` (stereo unspecified), the GFP response vs DMSO was 99% (inactive) in experiment [1], 99.1% in experiment [1] (setting [6]), 99.8% in experiment [1] (setting [7]) and 96.2% (inactive) in experiment [3]. Further, the GFP response relative to DMSO in experiment [2] is 102% (inactive); in experiment [2] (setting [8]), 101%; in experiment [2] (setting [9]), 100%. For the same compound, the GFP response, % of DMSO in experiment [4] is 100% (inactive); in experiment [5], 101% (inactive); in experiment [5] (setting [6]), 103%; in experiment [5] (setting [7]), 99.7%.

In the case of `CC(=O)N(C1=C(Cl)C(=O)c2ccccc2C1=O)C1CCCCC1`, the GFP response vs DMSO in experiment [1] is 22.6% (active); in experiment [1] (setting [6]), 92.8%; in experiment [1] (setting [7]), 23.1%; in experiment [3], 97.8% (inactive). Further, the figures for the GFP response relative to DMSO in experiment [2], in experiment [2] (setting [8]) and in experiment [2] (setting [9]) were 72.2% (inactive), 113% and 73.7%, respectively. Further, the GFP response, % of DMSO is 34.1% (inactive) in experiment [4], 69.1% (inactive) in experiment [5], 93.2% in experiment [5] (setting [6]) and 54.7% in experiment [5] (setting [7]).

With `COc1ccc(/C(C)=N/NC(=O)c2ccc(N(C)C)cc2)cc1`, the GFP response vs DMSO in experiment [1] was 103% (inactive); in experiment [1] (setting [6]), 102%; in experiment [1] (setting [7]) it was 103%; in experiment [3], 104% (inactive). Further, the GFP response relative to DMSO is 95% (inactive) in experiment [2], 94.1% in experiment [2] (setting [8]) and 97.2% in experiment [2] (setting [9]). Also, the GFP response, % of DMSO in experiment [4] was 101% (inactive); in experiment [5], 104% (inactive); in experiment [5] (setting [6]), 103%; in experiment [5] (setting [7]), 104%.

`CN(Cc1ccccc1)S(=O)(=O)c1ccc(C(=O)Nc2nnc(C3CC3)o2)cc1`: the GFP response vs DMSO in experiment [1] was 103% (inactive); in experiment [1] (setting [6]), 102%; in experiment [1] (setting [7]), 105%; in experiment [3] it was 96.8% (inactive). In addition, the GFP response relative to DMSO in experiment [2] is 98.2% (inactive); in experiment [2] (setting [8]), 99.1%; in experiment [2] (setting [9]) it was 97.3%. For the same compound, the GFP response, % of DMSO in experiment [4] was 99.2% (inactive); in experiment [5] it was 102% (inactive); in experiment [5] (setting [6]), 103%; in experiment [5] (setting [7]) it was 102%.

Turning to `COC(=O)c1ccc(/C=N/OCC(=O)NCCc2ccc(OC)c(OC)c2)cc1`, the GFP response vs DMSO in experiment [1] was 99% (inactive); in experiment [1] (setting [6]), 99%; in experiment [1] (setting [7]) it was 98.7%; in experiment [3], 102% (inactive). Moreover, the results for the GFP response relative to DMSO in experiment [2], in experiment [2] (setting [8]) and in experiment [2] (setting [9]) were 97.4% (inactive), 102% and 97.2%, respectively. The GFP response, % of DMSO in experiment [4] is 102% (inactive); in experiment [5], 107% (inactive); in experiment [5] (setting [6]), 106%; in experiment [5] (setting [7]), 107%.

On to `O=[N+]([O-])c1ncccc1OCc1ccc(-c2ccccc2)cc1`, for which the GFP response vs DMSO in experiment [1] is 101% (inactive); in experiment [1] (setting [6]), 99.6%; in experiment [1] (setting [7]) it was 98.8%; in experiment [3], 160% (inactive). The GFP response relative to DMSO was 135% (inactive) in experiment [2], 138% in experiment [2] (setting [8]) and 131% in experiment [2] (setting [9]). The GFP response, % of DMSO was 104% (inactive) in experiment [4], 123% (inactive) in experiment [5], 126% in experiment [5] (setting [6]) and 114% in experiment [5] (setting [7]).

As for `COc1cc(/C=C2\N=C(c3ccccc3)OC2=O)ccc1OCc1c(C)no[n+]1[O-]`, the GFP response vs DMSO in experiment [1] is 103% (inactive); in experiment [1] (setting [6]) it was 101%; in experiment [1] (setting [7]), 103%; in experiment [3], 104% (inactive). Also, the GFP response relative to DMSO in experiment [2] was 96.5% (inactive); in experiment [2] (setting [8]), 97.9%; in experiment [2] (setting [9]), 96.5%. Besides, the GFP response, % of DMSO in experiment [4] is 97.5% (inactive); in experiment [5] it was 99.3% (inactive); in experiment [5] (setting [6]), 100%; in experiment [5] (setting [7]) it was 96.8%.

`COc1ccc(C2CC(c3cccs3)=NN2S(=O)(=O)c2ccc(C)cc2)cc1` (stereo unspecified): the GFP response vs DMSO in experiment [1] was 98.7% (inactive); in experiment [1] (setting [6]), 99.1%; in experiment [1] (setting [7]) it was 98.6%; in experiment [3] it was 104% (inactive). Besides, the GFP response relative to DMSO in experiment [2] was 106% (inactive); in experiment [2] (setting [8]), 105%; in experiment [2] (setting [9]) it was 107%. Also, the GFP response, % of DMSO in experiment [4] was 106% (inactive); in experiment [5] it was 106% (inactive); in experiment [5] (setting [6]) it was 106%; in experiment [5] (setting [7]), 106%.

On to `O=C(O)c1ccn2c(C(=O)c3ccccc3)c(-c3ccccc3)cc2c1`, for which the GFP response vs DMSO in experiment [1] is 91.1% (inactive); in experiment [1] (setting [6]) it was 88.6%; in experiment [1] (setting [7]) it was 95.4%; in experiment [3] it was 94.1% (inactive). The values for the GFP response relative to DMSO in experiment [2], in experiment [2] (setting [8]) and in experiment [2] (setting [9]) were 113% (inactive), 112% and 116%, respectively. Besides, the GFP response, % of DMSO is 88.2% (inactive) in experiment [4], 96.9% (inactive) in experiment [5], 95.4% in experiment [5] (setting [6]) and 97.3% in experiment [5] (setting [7]).

On to `O=C(c1ccc([N+](=O)[O-])o1)N1CCN(c2nc3c(F)cc(F)cc3s2)CC1`, for which the GFP response vs DMSO in experiment [1] was 80.1% (inactive); in experiment [1] (setting [6]), 78%; in experiment [1] (setting [7]), 67.5%; in experiment [3], 197% (active). In addition, the GFP response relative to DMSO in experiment [2] was 250% (active); in experiment [2] (setting [8]) it was 169%; in experiment [2] (setting [9]), 232%. Further, the GFP response, % of DMSO in experiment [4] was 102% (inactive); in experiment [5], 142% (inactive); in experiment [5] (setting [6]), 108%; in experiment [5] (setting [7]), 121%.

For the compound `Cc1cc(S(=O)(=O)ON2C(=O)c3ccccc3C2=O)ccc1F`, the GFP response vs DMSO was 78.2% (inactive) in experiment [1], 84.3% in experiment [1] (setting [6]), 66.6% in experiment [1] (setting [7]) and 108% (inactive) in experiment [3]. The results for the GFP response relative to DMSO in experiment [2], in experiment [2] (setting [8]) and in experiment [2] (setting [9]) were 153% (active), 153% and 160%, respectively. Moreover, the GFP response, % of DMSO in experiment [4] was 105% (inactive); in experiment [5], 120% (inactive); in experiment [5] (setting [6]), 84.1%; in experiment [5] (setting [7]), 98.7%.

`COc1ccc(CN2CCSc3sccc3C2=O)cc1`: the GFP response vs DMSO is 93.2% (inactive) in experiment [1], 90.7% in experiment [1] (setting [6]), 93.9% in experiment [1] (setting [7]) and 92.6% (inactive) in experiment [3]. Moreover, the figures for the GFP response relative to DMSO in experiment [2], in experiment [2] (setting [8]) and in experiment [2] (setting [9]) were 110% (inactive), 109% and 112%, respectively. In addition, the GFP response, % of DMSO in experiment [4] was 97.3% (inactive); in experiment [5] it was 102% (inactive); in experiment [5] (setting [6]) it was 103%; in experiment [5] (setting [7]), 102%.

As to `CCCc1[nH]nc2c1C(c1ccc(OC)c(Cn3nc(C)c(Br)c3C)c1)C(C#N)=C(N)O2` (stereo unspecified), the GFP response vs DMSO was 95% (inactive) in experiment [1], 94.2% in experiment [1] (setting [6]), 96.2% in experiment [1] (setting [7]) and 99.5% (inactive) in experiment [3]. The GFP response relative to DMSO in experiment [2] is 97.7% (inactive); in experiment [2] (setting [8]), 97.9%; in experiment [2] (setting [9]) it was 98.5%. The GFP response, % of DMSO in experiment [4] was 99.3% (inactive); in experiment [5] it was 97.8% (inactive); in experiment [5] (setting [6]), 98.3%; in experiment [5] (setting [7]) it was 95.6%.

For `O=C(Nc1nc2ccc(F)cc2s1)c1ccccn1`, the GFP response vs DMSO is 102% (inactive) in experiment [1], 102% in experiment [1] (setting [6]), 99.3% in experiment [1] (setting [7]) and 116% (inactive) in experiment [3]. Besides, the GFP response relative to DMSO in experiment [2] was 185% (active); in experiment [2] (setting [8]) it was 156%; in experiment [2] (setting [9]) it was 193%. In addition, the GFP response, % of DMSO is 107% (inactive) in experiment [4], 99.7% (inactive) in experiment [5], 105% in experiment [5] (setting [6]) and 92.8% in experiment [5] (setting [7]).

For the compound `CCOc1ccc(N2C(=O)CC(Sc3nccc(C)n3)C2=O)cc1` (stereo unspecified), the GFP response vs DMSO in experiment [1] was 97.3% (inactive); in experiment [1] (setting [6]), 99.3%; in experiment [1] (setting [7]), 97.3%; in experiment [3], 103% (inactive). Moreover, the results for the GFP response relative to DMSO in experiment [2], in experiment [2] (setting [8]) and in experiment [2] (setting [9]) were 97.7% (inactive), 97.5% and 97.4%, respectively. In addition, the GFP response, % of DMSO in experiment [4] is 102% (inactive); in experiment [5], 100% (inactive); in experiment [5] (setting [6]), 97.6%; in experiment [5] (setting [7]), 102%.

With `Clc1cnc(N/N=C/c2cccs2)c(Cl)c1`, the GFP response vs DMSO in experiment [1] is 105% (inactive); in experiment [1] (setting [6]), 100%; in experiment [1] (setting [7]) it was 103%; in experiment [3], 126% (inactive). Further, the figures for the GFP response relative to DMSO in experiment [2], in experiment [2] (setting [8]) and in experiment [2] (setting [9]) were 178% (active), 158% and 172%, respectively. Besides, the GFP response, % of DMSO in experiment [4] was 98.2% (inactive); in experiment [5], 103% (inactive); in experiment [5] (setting [6]), 110%; in experiment [5] (setting [7]), 97.1%.

The values above are taken from PubChem BioAssay.
